Screens deposited in PubChem BioAssay by Sanford-Burnham Center for Chemical Genomics.
SENP8 block-1 – SENP8 (human) protease inhibition. recombinant SENP8, Nedd8 substrate fluorescence. inhibition, % at 20 µM. 360,000 tested, 0.64% active. AID 602440; in the data active = inhibition mostly above about 40%, no sharp cut-off; inactive = mostly below about 27%
Target sequence (Q96LD8 whole entry, looked up): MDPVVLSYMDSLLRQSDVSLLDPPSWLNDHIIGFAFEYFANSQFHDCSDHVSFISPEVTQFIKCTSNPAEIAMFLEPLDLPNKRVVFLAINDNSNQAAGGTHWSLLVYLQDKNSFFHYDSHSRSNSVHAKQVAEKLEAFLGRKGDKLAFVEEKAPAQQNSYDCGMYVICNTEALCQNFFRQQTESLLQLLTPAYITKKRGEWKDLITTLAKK
SENP7 inh – SENP7 protease inhibition | inhibition, % at 5 µM | recombinant SENP7, Z-RLRGG-aminoluciferin luminescence, 40 min | 330,000 tested, 1.5% active;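 active = inhibition above about 50% at the single test dose, limit read from the data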;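 note: plate controls were DMSO with enzyme for no effect and no enzyme buffer wells for full effect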
SENP6 block – blocks the human protease SENP6; inhibition, % at 10 µM; 330,000 tested, 1.8% active; Q9GZR1; Recombinant SENP6 catalytic domain, aminoluciferin luminescence;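 active = inhibition above about 50% at the single tested dose, limit read from the data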;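 note: plate controls were DMSO wells with enzyme for no effect and DMSO wells lacking enzyme for full effect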
SENP8 block-2 – SENP8 protease inhibition. inhibition, % at 10 µM. purified SENP8, Z-RLRGG-aminoluciferin cleavage, luminescence. 330,000 tested, 1.2% active; in the data active = inhibition above about 50%
SENP1 inh – SENP1 (human) catalytic domain inhibition; AID 624204; 360,000 tested, 0.21% active; recombinant SENP1 catalytic domain, CyPet-SUMO1-YPet FRET cleavage; Q9P0U3; inhibition, % at 10 µM;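 active = inhibition at least 30% at 10 µM, raw YFP signal under a set limit, fluorescence ratio 0.5 to 1.5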;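 note: 0% = enzyme with DMSO and 100% = no enzyme wells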
Target sequence (Q9P0U3 419-644 limits assumed): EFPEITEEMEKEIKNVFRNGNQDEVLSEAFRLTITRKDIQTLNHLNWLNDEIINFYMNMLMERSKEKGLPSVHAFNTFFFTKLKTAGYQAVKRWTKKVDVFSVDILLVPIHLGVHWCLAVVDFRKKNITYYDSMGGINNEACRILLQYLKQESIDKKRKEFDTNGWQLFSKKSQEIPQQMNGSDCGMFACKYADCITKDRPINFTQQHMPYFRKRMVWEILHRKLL
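Material – human SENP1 catalytic domain · Input – SENP1 enzyme, 20 pM final · Compound dosing – single concentration of 10 µM compound, 0.5% DMSO final · Timing – enzyme reaction for 50 min at room temperature, dark · Measured by – FRET fluorescence in CFP and YFP emission channels · Control set – no-enzyme wells low, DMSO-plus-enzyme wells high control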
SENP8 conf – confirmation of human SENP8 protease inhibitors. inhibition, % at 12.5 µM. Recombinant SENP8, Z-RLRGG-aminoluciferin luminescence, 60 min. 6,200 tested, 40% active. shares compounds with SENP7 inh;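 active = mean inhibition across replicates above about 50%, limit read from the data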
SENP6 confirm – human SENP6 inhibition, confirmed. shares compounds with SENP7 inh. recombinant SENP6, Z-RLRGG-aminoluciferin luminescence. inhibition, % at 12.5 µM. 6,200 tested, 58% active. AID 488915
SENP7 conf – human SENP7 inhibition, confirmed | shares compounds with SENP7 inh | recombinant SENP7, Z-RLRGG-aminoluciferin luminescence, 40 min | inhibition, % at 12.5 µM | 6,200 tested, 69% active | AID 488917
Casp3 select – selectivity test for SENP inhibitors: human caspase-3 inhibition; shares compounds with SENP7 inh; purified caspase-3, Z-DEVD-aminoluciferin luminescence, 60 min; 6,200 tested, 60% active; inhibition, % at 12.5 µM;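 active = mean inhibition above about 50%, limit read from the data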;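 note: plate controls were enzyme with DMSO for no effect and wells without caspase-3 for full effect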
SENP luc ctr – counter-screen for SENP inhibitors: luminescence interference; inhibition, % at 12.5 µM; shares compounds with SENP7 inh; Pre-incubated SENP8/Z-RLRGG-aminoluciferin, luciferase luminescence interference; 6,200 tested, 39% active;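 active = mean inhibition above about 50% when retested at one dose, limit read from the data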;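 note: plate controls were DMSO wells with completed reaction for no effect and substrate without enzyme for full effect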
Active calls of the source: *. Most compounds without a hit are left out; they make up all but 2.5% or so of the library.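 Rule for the calls, unless noted: active = mean inhibition above about 50% in the one-dose retest (limit read from the data); inactive = the rest.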

For COc1ccc(-c2cc(=O)n(-c3nc4ccccc4[nH]3)[nH]2)cc1 the results were SENP8 block-1 -64, SENP7 inh 34, SENP6 block 91*, SENP8 block-2 87*, SENP1 inh -94, SENP8 conf -4, SENP6 confirm 92*, SENP7 conf 101*, Casp3 select 96* and SENP luc ctr 54*.
`COc1ccc2nc(-c3ccc(F)cc3)sc2c1` gave SENP8 block-1 -476, SENP7 inh 97*, SENP6 block 97*, SENP8 block-2 74*, SENP1 inh -2, SENP8 conf 95*, SENP6 confirm 97*, SENP7 conf 101*, Casp3 select 95* and SENP luc ctr 78*.
`CCNC(=O)C1CCCN(C(=O)c2ccc(F)c(Cl)c2)CC1` (stereo not drawn) gave SENP8 block-1 19 and SENP1 inh 3.
COc1ccc2nc(NC(=O)c3cc(C)oc3C)sc2c1 was read as SENP8 block-1 -83, SENP7 inh 101*, SENP6 block 88*, SENP8 block-2 90*, SENP1 inh -4, SENP8 conf -20, SENP6 confirm 94*, SENP7 conf 102*, Casp3 select 96* and SENP luc ctr 63*.
For COC(=O)c1ccc(N2C(c3cc(OC)cc(OC)c3)=Cc3ccc(-c4ccc(C(N)=O)cc4)cc3C2CC(=O)C2CC2)cc1 (stereo not drawn) the results were SENP8 block-1 -384 and SENP1 inh -18.
For O=c1c2ccccc2sc2ccccc12 the results were SENP8 block-1 -368 and SENP1 inh -212.
Screening Cc1cccc(NC(=O)Nc2cc(C)cc(C)n2)c1 returned SENP8 block-1 13, SENP7 inh -11, SENP6 block -8, SENP8 block-2 -9 and SENP1 inh 2.
`CCN(CC)CCNC(CC(=O)Nc1ccc(Cl)cc1Cl)C(=O)O` (stereo not drawn) gave SENP8 block-1 26, SENP7 inh 13, SENP6 block -31, SENP8 block-2 -7 and SENP1 inh 0.
For Cc1ccc(C(=O)N2CCN(c3ccc(NC(=O)c4cc(C)cc(C)c4)cc3)CC2)cc1 the results were SENP8 block-1 8, SENP7 inh 10, SENP6 block -13, SENP8 block-2 -11 and SENP1 inh 0.
For COc1ccc(CN2C(=O)COc3ccccc3C2c2nc3ccccc3[nH]2)cc1 (stereo not drawn) the results were SENP8 block-1 7 and SENP1 inh -2.
`O=[N+]([O-])c1nn(-c2ccc3c(c2)OCCO3)n(O)c1=NCc1ccccc1Cl` gave SENP8 block-1 17, SENP7 inh 64*, SENP6 block 27, SENP8 block-2 9, SENP1 inh 1, SENP8 conf 10, SENP6 confirm 32, SENP7 conf 65*, Casp3 select 13 and SENP luc ctr 7.
For CCOC(=O)c1c(N)n(CCOC(=O)c2cccs2)c2nc3ccccc3nc12 the results were SENP8 block-1 -282, SENP7 inh 47, SENP6 block 84*, SENP8 block-2 43, SENP1 inh -123, SENP8 conf 8, SENP6 confirm 6, SENP7 conf 10, Casp3 select 4 and SENP luc ctr 0.
For C/C(=N\NC(=O)c1ccc2ccccc2c1)c1cccs1 the results were SENP8 block-1 -4, SENP7 inh 83*, SENP6 block 84*, SENP8 block-2 70*, SENP1 inh 2, SENP8 conf 54*, SENP6 confirm 53*, SENP7 conf 93*, Casp3 select 84* and SENP luc ctr 10.
